Screening data deposited in PubChem BioAssay by The Scripps Research Institute Molecular Screening Center.
TDP2 absorb: blocks human TDP2 phosphodiesterase activity; O95551; recombinant TDP2, T5PNP hydrolysis, p-nitrophenol absorbance 415 nm; inhibition, % at 12.8 µM; hit rate 0.34% among 370,000;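 active = inhibition above the mean of all tested compounds plus 3 SD, set per campaign, cut at about 25% in these data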
Target sequence (O95551 whole entry, looked up): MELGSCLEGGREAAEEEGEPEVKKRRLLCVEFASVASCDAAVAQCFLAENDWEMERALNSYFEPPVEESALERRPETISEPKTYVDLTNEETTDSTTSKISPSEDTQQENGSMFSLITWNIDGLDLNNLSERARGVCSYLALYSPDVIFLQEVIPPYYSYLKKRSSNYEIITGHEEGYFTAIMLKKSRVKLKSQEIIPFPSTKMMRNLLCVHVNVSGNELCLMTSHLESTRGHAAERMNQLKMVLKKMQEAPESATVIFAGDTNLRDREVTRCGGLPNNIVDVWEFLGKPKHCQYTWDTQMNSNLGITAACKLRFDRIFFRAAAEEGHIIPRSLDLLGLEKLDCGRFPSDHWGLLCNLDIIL
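Assay system: recombinant human TDP2 / Reagent: T5PNP substrate at 5 mM, a TopII-DNA adduct mimic / Measured by: epi absorbance from released p-nitrophenol / Evaluation: % inhibition relative to enzyme-containing and enzyme-free wells / Control set: enzyme-free and DMSO wells / Replicates: each compound tested once, singlicate / Schedule: enzyme reaction with compound for 2 h at 37 °C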
UHRF1 binding: human UHRF1 methylated DNA binding inhibitors; inhibition, % at 4.4 µM; UHRF1 binding to methylated oligo, TR-FRET; Q96T88; AID 687016; hit rate 0.75% among 370,000; in the data active = inhibition above about 21%;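 also: UHRF1 SRA domain binding a hemimethylated CpG hairpin DNA probe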
LEDGF integ inh: blocks HIV-1 LEDGF/p75-dependent DNA integration; TR-FRET IN-LEDGF/p75 DNA integration, Eu/Cy5; AID 743269; inhibition, % at 3.7 µM; hit rate 0.64% among 370,000;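 active = inhibition above the screen-wide mean plus 3 SD, cut at about 13% in these data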;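 also: signal is the Cy5 over europium emission ratio at 671 and 618 nm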
MBD2 DNA inh: blocks human MBD2 binding to methylated DNA; Q9UBB5; hit rate 0.31% among 370,000; AID 686964; inhibition, % at 4.4 µM; TR-FRET, MBD2 binding to methylated oligonucleotide; in the data active = inhibition above about 13%
UHRF1 DNA bind: UHRF1 methyl-oligo binding inhibition as MBD2 counter-screen; shares compounds with MBD2 DNA inh; UHRF1 binding to methylated oligonucleotide, TR-FRET; inhibition, % at 4.4 µM; hit rate 25% among 1,000; AID 720530; in the data active = inhibition above about 21%;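 also: UHRF1 SRA domain binding a labeled hemimethylated CpG hairpin DNA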
MBD2 DBD conf: confirmation of human MBD2-DBD methylated oligonucleotide binding inhibitors | shares compounds with MBD2 DNA inh | TR-FRET MBD2-DBD binding to methylated oligonucleotide | inhibition, % at 4.4 µM | hit rate 26% among 1,000
TDP2 inh conf: confirmation of human TDP2 inhibitors; shares compounds with TDP2 absorb; recombinant human TDP2, absorbance read-out; inhibition, % at 12.8 µM; hit rate 22% among 1,100; in the data active = inhibition above about 25%
IN multimer act: counter-screen for LEDGF/p75 integration inhibitors: HIV-1 integrase multimerization activators. shares compounds with LEDGF integ inh. activation, % at 7.7 µM. hit rate 17% among 2,000. TR-FRET HIV-1 integrase multimerization, biochemical; in the data active = activation above about 8.9%
TRFRET interf: TR-FRET optical interference, LEDGF/p75 integration counter-screen; shares compounds with LEDGF integ inh; TR-FRET optical interference counterscreen, HIV-1 IN multimerization; inhibition, % at 7.7 µM; 2,000 tested, under 10 active; AID 1053135;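 active = inhibition above the mean over all tested compounds plus 3 SD, which no compound reached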
IN-LEDGF confirm: confirmation of HIV-1 LEDGF/p75-dependent integration inhibitors; hit rate 36% among 2,000; shares compounds with LEDGF integ inh; inhibition, % at 3.7 µM; TR-FRET LEDGF/p75-dependent HIV-1 integration, biochemical
Of the large screens only hits and unclear results are named; the others gave an inactive call (follow-up assays come after a bar, where shown). This is a sample that favours compounds with a hit; in the whole collection about 1.6% have one here. Rule as the data show it, unless noted: active = inhibition above about 14%; inactive = the rest.

Cc1ccc(S(=O)(=O)N2CC=C(C(=O)NCCC(C)C)CC2)cc1	none
O=C(CSc1nnc(-c2ccco2)c(-c2ccco2)n1)c1ccccc1	UHRF1 binding 58, LEDGF integ inh 57, MBD2 DNA inh 17 | UHRF1 DNA bind inactive | MBD2 DBD conf inactive | IN multimer act inactive | TRFRET interf inactive | IN-LEDGF confirm 26
O=C(NN1C(=O)/C(=C/C=C/c2ccco2)SC1=S)c1ccccc1O	UHRF1 binding 95, LEDGF integ inh 81, MBD2 DNA inh 56 | UHRF1 DNA bind 66 | MBD2 DBD conf 30 | IN multimer act 73 | TRFRET interf inactive | IN-LEDGF confirm 80
O=C(CCl)N1N=C(c2cccs2)CC1c1ccco1 (stereo not given)	none
CCC[C@@H](/C=C/C(=O)OC(C)(C)C)Sc1ccc(C(C)(C)C)cc1	none
COCCNC(=O)C1(C)CCCN(C(=O)c2ccc(C(F)(F)F)cc2)C1 (stereo not given)	none
O=C(O)Cc1c[nH]c2cccc(O)c12	UHRF1 binding 95, LEDGF integ inh 73, MBD2 DNA inh 55 | UHRF1 DNA bind 40 | MBD2 DBD conf 16 | IN multimer act 55 | TRFRET interf inactive | IN-LEDGF confirm 39
CN(CC(=O)Nc1ccc(N2CCOCC2)cc1)CC(=O)Nc1ccccc1C#N	none
Cc1cc2nc(C3CCCCC3)c(Cc3ccccc3C(F)(F)F)n2c(C)c1Br	none
Cc1ccc(NS(=O)(=O)c2ccc(C)c(NC(=O)COc3ccccc3)c2)c(C)c1	none
COC(=O)COc1ccc(C2Nc3c(Cl)ccc(C(=O)O)c3C3C=CCC32)cc1 (stereo not given)	UHRF1 binding 46, LEDGF integ inh 66, MBD2 DNA inh 18 | UHRF1 DNA bind inactive | MBD2 DBD conf inactive | IN multimer act inactive | TRFRET interf inactive | IN-LEDGF confirm 21
O=C1C(=Cc2ccco2)CCC1=Cc1ccco1	UHRF1 binding 100, LEDGF integ inh 91, MBD2 DNA inh 103 | UHRF1 DNA bind 96 | MBD2 DBD conf 53 | IN multimer act 14 | TRFRET interf inactive | IN-LEDGF confirm 93
COC(=O)c1ccc(C)c(NC(=O)CSc2sc3c(O)cc(=O)[nH]c3c2C#N)c1	UHRF1 binding 51, LEDGF integ inh 14, MBD2 DNA inh 14 | UHRF1 DNA bind 22 | MBD2 DBD conf inactive | IN multimer act 20 | TRFRET interf inactive | IN-LEDGF confirm 36
O=C(O)CC(C(=O)O)N1C(=O)/C(=C/C=C/c2ccco2)SC1=S (stereo not given)	UHRF1 binding 100, LEDGF integ inh 89, MBD2 DNA inh 109 | UHRF1 DNA bind 92 | MBD2 DBD conf 59 | IN multimer act 37 | TRFRET interf inactive | IN-LEDGF confirm 94
O=C(/C=C/c1ccco1)c1cccnc1	UHRF1 binding 84, LEDGF integ inh 67, MBD2 DNA inh 31 | UHRF1 DNA bind 44 | MBD2 DBD conf 20 | IN multimer act inactive | TRFRET interf inactive | IN-LEDGF confirm 51
N#C/C(=C\c1cc(O)c(O)c(O)c1)C(N)=O	UHRF1 binding 47, LEDGF integ inh 68, MBD2 DNA inh 32 | UHRF1 DNA bind inactive | MBD2 DBD conf inactive | IN multimer act 31 | TRFRET interf inactive | IN-LEDGF confirm 31
CCc1ccc2c(c1)C(C)=CC(C)(C)N2	none
COc1ccc(-c2cc(=O)[nH][nH]2)cc1OC	TDP2 absorb 87, LEDGF integ inh 42, MBD2 DNA inh 16 | UHRF1 DNA bind inactive | MBD2 DBD conf inactive | TDP2 inh conf inactive | IN multimer act inactive | TRFRET interf inactive | IN-LEDGF confirm inactive
Cc1ccc(-c2nc3c(c(=O)[nH]c(=O)n3Cc3ccccc3)n2C)o1	UHRF1 binding 30, LEDGF integ inh 23, MBD2 DNA inh 16 | UHRF1 DNA bind inactive | MBD2 DBD conf inactive | IN multimer act inactive | TRFRET interf inactive | IN-LEDGF confirm 34
FC(F)(F)c1cccc(N2CCC(N=CN3CCCCCC3)=N2)c1	none
COCCNC(=O)C1(C)CCCN(C(=O)c2ccc(C(=O)OC)cc2)C1 (stereo not given)	LEDGF integ inh 15, MBD2 DNA inh 16 | UHRF1 DNA bind inactive | MBD2 DBD conf inactive | IN multimer act inactive | TRFRET interf inactive | IN-LEDGF confirm inactive
C=C(C)C(=O)Nc1cccc(C2=NOC3(C2)C[C@@H](C(N)=O)N(C(=O)C2(C)CC2)C3)c1 (stereo not given in full)	UHRF1 binding 92, LEDGF integ inh 36, MBD2 DNA inh 55 | UHRF1 DNA bind 94 | MBD2 DBD conf 79 | IN multimer act 93 | TRFRET interf inactive | IN-LEDGF confirm 60
CC(C)Cc1nnc(NC(=O)CCC(=O)N2CCN(c3ccc([N+](=O)[O-])cc3)CC2)s1	none
COc1ccc(C(c2c(C)[nH]n(-c3ccccc3)c2=O)c2c(C)[nH]n(-c3ccccc3)c2=O)cc1OC	TDP2 absorb 88, LEDGF integ inh 26, MBD2 DNA inh 16 | UHRF1 DNA bind inactive | MBD2 DBD conf inactive | TDP2 inh conf 39 | IN multimer act inactive | TRFRET interf inactive | IN-LEDGF confirm inactive
Nc1c(C(=O)OCC(=O)Nc2ccccc2Br)[nH]c(=O)[nH]c1=O	none
CCCCCCN1CCN(C2CN(Cc3ccccc3)S(=O)(=O)C2)CC1 (stereo not given)	none
O=C1C=C(O)c2c(O)cc(O)c(O)c2C1=O	UHRF1 binding 77, LEDGF integ inh 60, MBD2 DNA inh 49 | UHRF1 DNA bind 51 | MBD2 DBD conf 26 | IN multimer act 103 | TRFRET interf inactive | IN-LEDGF confirm 84
CCC(CO)Oc1cc(NC(=O)c2ccc(OC)cc2)c2ncn(C(C)C)c2c1 (stereo not given)	none
O=C(O)C(Cc1ccccc1)N1C(=O)/C(=C/C=C/c2ccco2)SC1=S (stereo not given)	UHRF1 binding 98, LEDGF integ inh 86, MBD2 DNA inh 94 | UHRF1 DNA bind 98 | MBD2 DBD conf 71 | IN multimer act 27 | TRFRET interf inactive | IN-LEDGF confirm 82
O=C(COc1cccnc1[N+](=O)[O-])Nc1ccc(N2CCOCC2)cc1	none
COc1ccc(CC(O)CC2c3c(cc4c(c3OC)OCO4)CCN2C)cc1 (stereo not given)	none
NC(=O)c1sc2nc3c(c(-c4ccco4)c2c1N)CCCC3	none
COC(=O)c1ccccc1-c1ccc(/C=C2\C(=O)N(c3ccccc3)N=C2c2ccccc2)o1	none
